The results in this text go back to ChEMBL document CHEMBL3792306, “Antichagasic and trichomonacidal activity of 1-substituted 2-benzyl-5-nitroindazolin-3-ones and 3-alkoxy-2-benzyl-5-nitro-2H-indazoles” (Eur J Med Chem, 2016).

A short description of data set [1]: Selectivity index, ratio of CC50 for african green monkey Vero cells to IC50 for metronidazole-resistant Trichomonas vaginalis IR78 trophozoites. In kind it is functional. In outline:
(§1)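 Selectivity index = Vero CC50 (24 h resazurin, probit) divided by trophozoite IC50 (24 h resazurin, probit) for the named T. vaginalis isolate.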

In data set [2] the test system is Trichomonas vaginalis. As to the kind of experiment: Trichomonacidal activity against metronidazole-sensitive Trichomonas vaginalis JH31A#4 trophozoites after 24 hrs by resazurin dye based fluorescence assay. In kind it is functional, organism-based. To be noted: JH31A#4, 24 h. In outline:
(§2)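 Trophozoites in TYM with 10% FBS, 37 °C, 5% CO₂, seeded at 10⁵/mL in glass tubes. After 5 h, compounds added at 9.37–300 µM final (DMSO <0.2%). Viability read by resazurin fluorimetry after 24 h at 37 °C. Metronidazole 25 µM as reference. At least two runs in triplicate; IC50 with 95% limits by probit.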

The test system of data set [3] is Trichomonas vaginalis. Kind of data set: Trichomonacidal activity against metronidazole-resistant Trichomonas vaginalis IR78 trophozoites after 24 hrs by resazurin dye based fluorescence assay. It is filed as functional, organism-based. Conditions: IR78, 24 h. The essentials:
as §2

The nature of data set [4]: Cytotoxicity against african green monkey Vero cells assessed as inhibition of cell growth after 24 hrs by resazurin dye based fluorescence assay. To be noted: chlorocebus sabaeus. The essentials: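 Vero CCL-81 cells (50,000/well, RPMI with 10% FBS) attached 6 h at 37 °C, then 24 h with compound. Resazurin added for 3 h, fluorescence at ex 535/em 590 nm. Triplicates in two independent assays; CC50 and 95% confidence limits by probit analysis.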

Data set [5] can be described thus: Selectivity index, ratio of CC50 for african green monkey Vero cells to IC50 for metronidazole-sensitive Trichomonas vaginalis JH31A#4 trophozoites. It is filed as functional. In outline:
as §1

Data set [6] can be described thus: Cytotoxicity against african green monkey Vero cells assessed as inhibition of cell growth at 300 uM after 24 hrs by resazurin dye based fluorescence assay. To be noted: chlorocebus sabaeus, read-out: Activity.
For data set [7], the system named is Trypanosoma cruzi. As to the kind of experiment: Antichagasic activity against Trypanosoma cruzi CL-B5 epimastigotes […] assessed as growth inhibition after 72 hrs by beta galactosidase reporter gene assay. It is filed as functional, organism-based. In outline: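 Then CPRG (200 µM final, pH 7.4) in Triton X-100 added for 3 h at 37 °C, A595 read. Triplicates, three independent runs; IC50 from dose–response of %growth inhibition, mean ± SD.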
In general terms: Reporter assays use an easily measured gene product as a stand-in for the process of interest.

Data set [8] deals with Trypanosoma cruzi. As to the kind of experiment: Antichagasic activity against Trypanosoma cruzi Tulahuen amastigotes in mouse L929 cells assessed as growth inhibition after 96 hrs by beta galactosidase reporter gene assay. It is filed as functional, organism-based. To be noted: L929, 96 h. The essentials: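 L929 cells (4000/well, RPMIS) held 24 h at 37 °C, then exposed 2 h to Tulahuen C4 lacZ trypomastigotes (1:10). Infection established 48 h, then compounds for 96 h at 37 °C, 5% CO₂. 500 µM CPRG in 0.5% Nonidet P40 for 18 h, A570. Triplicates; IC50 from %inhibition curves, mean ± SD.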

Data set [9] is described as follows: Cytotoxicity against mouse L929 cells after 48 hrs by resazurin assay. It is filed as cell-based. To be noted: read-out: LC50. The essentials: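 L929 fibroblasts, 15×10^3 cells/well in MEM, attached 3 h. Exposed to compounds for 48 h at 37 °C, 5% CO2. Resazurin (2 mM solution in PBS) added for 3 h; fluorescence read at 535/590 nm to give % cytotoxicity. Triplicate wells, three independent runs. LC50 taken from concentration vs %C curves, mean ± SD.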
On the technique in general: Alamar Blue is a resazurin reagent that responds to reducing activity.

The test system of data set [10] is Trypanosoma cruzi. Kind of data set: Antichagasic activity against Trypanosoma cruzi CL-B5 intracellular amastigotes in mouse L929 cells assessed as growth inhibition after 7 days by beta galactosidase reporter gene assay. In kind it is functional, organism-based. To be noted: CL-B5, L929, 168 h. The essentials:
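L929 fibroblasts (10,000/well, MEM) infected overnight at 33 °C, 5% CO₂ with CL-B5 lacZ tissue-culture trypomastigotes (1:6 cell:parasite). Washed, then 7 days with compound in fresh MEM. CPRG (400 µM final, pH 7.4) in 3% Triton X-100 for 3 h at 37 °C, A595. Triplicates; IC50 from %amastigote growth inhibition curves, mean ± SD.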

A short description of data set [11]: Selectivity index, ratio of LC50 for mouse L929 cells to IC50 for Trypanosoma cruzi CL-B5 lacZ epimastigotes […]. In kind it is toxicity, cell-based. To be noted: read-out: Ratio LC50/IC50. The essentials: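 SI = LC50 (L929, 48 h resazurin) / epimastigote IC50. […] CPRG (200 µM final, 0.9% Triton X-100, pH 7.4) added for 3 h at 37 °C, A595 read. Triplicates, n = 3; IC50 from %EGI curves.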

Data set [12] concerns Trypanosoma cruzi. As to the kind of experiment: Antichagasic activity against Trypanosoma cruzi Y strain amastigotes in mouse cardiomyocytes assessed as growth inhibition after 48 hrs by giemsa staining based assay. It is filed as functional, organism-based. In outline: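 Primary embryonic Swiss mouse cardiac cells (100,000/well on gelatin-coated coverslips) infected 24 h with Y strain bloodstream trypomastigotes (1:10), washed, then 48 h with compound in DMEM. Bouin-fixed, Giemsa-stained. Infected cells and parasites per infected cell scored in 400 cells in duplicate; endocytic index = product. IC50 from %EI curves, mean ± SD.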

A short description of data set [13]: Selectivity index, ratio of LC50 for mouse L929 cells to IC50 for Trypanosoma cruzi CL-B5 lacZ amastigotes in mouse L929 cells. In kind it is toxicity, cell-based. To be noted: read-out: Ratio LC50/IC50. In outline: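 SI = LC50 (L929, 48 h resazurin) / amastigote IC50. Amastigotes: L929 cells (10,000/well, MEM) infected overnight at 33 °C with CL-B5 lacZ tissue-culture trypomastigotes (1:6 cell:parasite), washed, then exposed to compounds for 7 days. CPRG (400 µM final, 3% Triton X-100, pH 7.4) added for 3 h at 37 °C, A595 read. Triplicates; IC50 from %AGI curves. Assayed only when epimastigote SI warranted.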

A short description of data set [14]: Cytotoxicity against mouse Cardiomyocytes after 48 hrs by Prestoblue assay. Details: species or system Cardiomyocyte. Conditions: read-out: LC50. The essentials: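 Primary embryonic cardiac cells from Swiss mice, grown in DMEM with CaCl2, L-glutamine, 5% FBS and chick embryo extract. Seeded at 6×10^4 cells/well on gelatin, pre-incubated 24 h, then exposed to compounds for 48 h at 37 °C, 5% CO2. Morphology and contractility checked by light microscopy. PrestoBlue added for 5 h, absorbance read at 570/600 nm. Triplicates, n = 3; LC50 from dose–response, mean ± SD.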

The test system of data set [15] is Trypanosoma cruzi. As to the kind of experiment: Antichagasic activity against Trypanosoma cruzi Y strain epimastigotes […] assessed as growth inhibition after 48 hrs by resazurin assay. It is filed as functional, organism-based. The essentials: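 Y strain epimastigotes (3 × 10⁶/mL, log phase, pre-grown overnight at 28 °C) exposed 48 h at 28 °C, cell-free. Resazurin added for 5 more h, fluorescence read at ex 535/em 590 nm. Triplicates, three independent runs; IC50 from %growth inhibition curves, mean ± SD.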

A value given as a limit tells only on which side of the number the result lay.

What is called IC50 is the midpoint of a concentration-inhibition curve. In the case of `Cc1ncc([N+](=O)[O-])n1CCO` [METRONIDAZOLE], the “Ratio CC50/IC50” value in data set [1] and in data set [5] was over 100 in each case. For the same compound, the concentration for half-maximal inhibition (IC50) was 1.43 µM in the data set on Trichomonas vaginalis [2] and 5.78 µM in the data set on Trichomonas vaginalis [3]. Moreover, the CC50 at 24 h in data set [4] was over 600 µM.

Turning to `O=c1c2cc([N+](=O)[O-])ccc2n(CCO)n1Cc1ccccc1`, the inhibition at 24 h, 300 µM in data set [6] is under 20%. In addition, the 50% inhibitory concentration (IC50) was 1.58 µM in the data set with Trypanosoma cruzi [7]; 0.81 µM in the data set on Trypanosoma cruzi [8]; 0.22 µM in the data set on Trypanosoma cruzi [10]; 17.9 µM in the data set with Trichomonas vaginalis [2]; 0.6 µM in the data set with Trypanosoma cruzi [12]; 3.18 µM in the data set with Trypanosoma cruzi [15]. Also, the CC50 at 48 h was over 256 µM in data set [9] and over 100 µM in [14]. Further, the selectivity ratio in data set [11] was over 162; in [13], over 1160. Also, the CC50 at 24 h in [4] was over 300 µM. The “Ratio CC50/IC50” value in [5] is over 16.7.

`O=[N+]([O-])c1ccc2nn(Cc3ccccc3)c(OCCCBr)c2c1`: the inhibition at 24 h, 300 µM in data set [6] was under 20%. Also, the IC50 came out at 39 µM in the data set on Trypanosoma cruzi [7], 18.6 µM with Trichomonas vaginalis [2] and 39.1 µM with Trichomonas vaginalis [3]. Moreover, the CC50 at 48 h in [9] is 59 µM. Also, the “Ratio CC50/IC50” value is listed as 13.8 in [1] and 29 in [5]. In addition, in data set [11], the selectivity ratio turned out to be 1.51. Moreover, the CC50 at 24 h in data set [4] worked out at 539 µM.

For the compound `O=C(Cn1ccnc1[N+](=O)[O-])NCc1ccccc1` [BENZNIDAZOLE], the IC50 in the data set with Trypanosoma cruzi [7] is 22.7 µM; with Trypanosoma cruzi [8], 1.66 µM; in the data set with Trypanosoma cruzi [10], 0.68 µM; in the data set on Trypanosoma cruzi [12], 1.77 µM. Further, the CC50 at 48 h is over 256 µM in data set [9] and over 100 µM in data set [14]. The results for the selectivity ratio in [11] and in [13] were over 11.3 and over 376, respectively.

Regarding `O=[N+]([O-])c1ccc2nn(Cc3ccccc3)c(OCCO)c2c1`, in [6], the inhibition at 24 h, 300 µM is 14.7%. Further, the IC50 was over 256 µM in the data set with Trypanosoma cruzi [7], 9.82 µM in the data set with Trichomonas vaginalis [2] and 49.8 µM in the data set on Trichomonas vaginalis [3]. Further, the CC50 at 48 h in data set [9] was over 256 µM. For the same compound, the “Ratio CC50/IC50” value in [1] is on record as over 6; in data set [5], over 30.5. Further, the CC50 at 24 h in [4] is over 300 µM.

Take `O=[N+]([O-])c1ccc2nn(Cc3ccccc3)c(OCCCO)c2c1`: in data set [6], the inhibition at 24 h, 300 µM came to 14.5%. The IC50 was 64.9 µM in the data set with Trypanosoma cruzi [7], 7.25 µM with Trichomonas vaginalis [2] and 9.11 µM in the data set with Trichomonas vaginalis [3]. Further, the CC50 at 48 h in data set [9] is over 256 µM. Besides, the “Ratio CC50/IC50” value in data set [1] is listed as over 32.9; in [5], over 41.4. Further, in data set [11], the selectivity ratio was over 3.94. Further, the CC50 at 24 h in data set [4] was over 300 µM.

In the case of `COC(=O)CCOc1c2cc([N+](=O)[O-])ccc2nn1Cc1ccccc1`, the inhibition at 24 h, 300 µM in data set [6] was under 20%. Besides, the IC50 was over 256 µM in the data set with Trypanosoma cruzi [7] and 43 µM with Trichomonas vaginalis [2]. Further, the CC50 at 48 h in data set [9] was over 256 µM. The CC50 at 24 h in data set [4] was over 300 µM. In addition, the “Ratio CC50/IC50” value in data set [5] was over 7.

Regarding `CN(C)C(=O)CCCn1c2ccc([N+](=O)[O-])cc2c(=O)n1Cc1ccccc1`, the inhibition at 24 h, 300 µM in data set [6] was under 20%. Further, the IC50 in the data set on Trypanosoma cruzi [7] amounted to 3.86 µM; in the data set with Trypanosoma cruzi [10], 0.54 µM; with Trichomonas vaginalis [2], 48.9 µM. Moreover, the CC50 at 48 h in [9] was over 256 µM. The selectivity ratio is over 66.3 in [11] and over 474 in data set [13]. Besides, the CC50 at 24 h in [4] was over 300 µM. In addition, in data set [5], the “Ratio CC50/IC50” value is reported as over 6.1.

For `O=c1c2cc([N+](=O)[O-])ccc2n(CCBr)n1Cc1ccccc1`, the IC50 was 2.13 µM in the data set with Trypanosoma cruzi [7], 1.14 µM in the data set with Trypanosoma cruzi [10] and 348 µM in the data set on Trichomonas vaginalis [2]. Besides, the CC50 at 48 h in [9] was over 256 µM. Moreover, the selectivity ratio was over 120 in [11] and over 225 in data set [13].

With `CCOC(=O)CCCOc1c2cc([N+](=O)[O-])ccc2nn1Cc1ccccc1`, the IC50 worked out at 25.1 µM with Trypanosoma cruzi [7], 25.4 µM with Trypanosoma cruzi [10] and 20.6 µM with Trichomonas vaginalis [2]. The CC50 at 48 h in data set [9] is over 256 µM. The selectivity ratio in [11] is over 10.2; in data set [13], over 10.1.
